The series in a line: Human plasma stability assay. It counts as in vitro ADME. The conditions noted are these: 37 °C. The procedure, abridged:
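Lyophilised human plasma reconstituted in sterile water, stored in aliquots at −80 °C, and thawed at room temperature (three aliquots per compound). Each aliquot spiked with test compound from a 2 mM DMSO stock; Angiotensin I as positive control. Incubated at 37 °C. Samples taken at […], quenched with water/acetonitrile, centrifuged (17 000g, 4 °C, 1 h), and supernatants concentrated.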

Where only a bound is given, the exact number is not on record here.

In the case of “Angiotensin I (DRVYIHPFHL; Angiotensin-1; UniProt P01019 25-34, looked up)”, the “Time to complete degradation in human plasma” value is given as at most 4 h.

The record behind these values is PMC8796305 (ACS Central Science, 2022).
